Experimental data from ChEMBL document CHEMBL4196176, “Structure-Based Design of MptpB Inhibitors That Reduce Multidrug-Resistant Mycobacterium tuberculosis Survival and Infection Burden in Vivo” (J Med Chem, 2018).
Changes are numbered by the printed parent chain. Active and inactive are the calls of the source. No cut-off for these calls is given here.

Tests used:
[1] = target: T1, Phosphotyrosine protein phosphatase ptpB (Mycobacterium bovis (strain BCG / Pasteur 1173P2)) (UniProt A0A0H3M0T0); assay: Inhibition of Mycobacterium bovis BCG Pasteur ptpB infected in mouse J774A.1 cells assessed as reduction in intracellular bacterial burden at 10 to 120 uM after 24 hrs post infection; type: cell-based; details: Mycobacterium tuberculosis variant bovis BCG
T1 sequence (whole entry): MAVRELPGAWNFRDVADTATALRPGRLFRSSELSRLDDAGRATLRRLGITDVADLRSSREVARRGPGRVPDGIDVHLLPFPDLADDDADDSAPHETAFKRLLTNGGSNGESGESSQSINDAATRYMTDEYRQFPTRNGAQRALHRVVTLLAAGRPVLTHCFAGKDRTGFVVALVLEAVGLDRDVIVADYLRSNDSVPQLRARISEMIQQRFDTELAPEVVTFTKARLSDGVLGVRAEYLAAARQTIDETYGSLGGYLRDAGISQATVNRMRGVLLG
In short: (§1)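 J774A.1 mouse macrophages in DMEM with 10% heat-inactivated FBS, seeded at 2 × 10^3/well overnight. Pretreated with inhibitor in DMSO or DMSO alone, then infected with BCG Pasteur at MOI 10:1 for 4 h and washed (time 0). Medium and inhibitor renewed at 24 h. Cells lysed in 0.05% Tween 80 at 72 h; CFU counted on 7H10 after 3 weeks. Triplicate, ≥3 experiments.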

[2] = target: T1, Phosphotyrosine protein phosphatase ptpB (Mycobacterium bovis (strain BCG / Pasteur 1173P2)); assay: Inhibition of Mycobacterium bovis BCG Pasteur ptpB infected in mouse J774A.1 cells assessed as reduction in intracellular bacterial burden at 10 to 120 uM after 72 hrs post infection relative to DMSO-treated control; type: cell-based; details: Mycobacterium tuberculosis variant bovis BCG; in short: as §1
[3] = target: T1, Phosphotyrosine protein phosphatase ptpB (Mycobacterium bovis (strain BCG / Pasteur 1173P2)); assay: Inhibition of Mycobacterium bovis BCG Pasteur ptpB infected in mouse J774A.1 cells assessed as reduction in intracellular bacterial burden at 80 uM after 72 hrs post infection; type: cell-based; details: Mycobacterium tuberculosis variant bovis BCG; in short: as §1
[4] = target: T2, Phosphotyrosine protein phosphatase (Mycobacterium tuberculosis) (UniProt A0A045ISB3); assay: Inhibition of multi-drug resistant Mycobacterium tuberculosis Beijing-W_565 ptpB infected in human THP1 cells assessed as reduction in intracellular bacterial burden at 20 to 80 uM after 72 hrs post infection relative to DMSO-treated control; type: cell-based
T2 sequence (whole entry): T1 sequence (whole entry) with G105D
In short: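 THP1 cells (1 × 10^6/well) were PMA-treated overnight. Inhibitor (20 or 80 μM, in DMSO) was added in RPMI with 10% FBS before infection with thawed bacteria at MOI 1:1. Washed four times after 3 h; inhibitor re-added at 24 h. At 72 h, cells lysed in 0.05% SDS and CFU plated (duplicate 10-fold dilutions, 7H10, 3 weeks); triplicates.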

[5] = test system: Mycobacterium tuberculosis variant bovis BCG; assay: Antibacterial activity against Mycobacterium bovis BCG Pasteur infected in mouse J774A.1 cells assessed as reduction in bacterial burden at 0.3 ug/ml after 72 hrs post infection relative to control; type: functional; design: scale not given: the % may be the effect or the level left; in short: as §1
[6] = test system: Mycobacterium tuberculosis variant bovis BCG; assay: Antibacterial activity against Mycobacterium bovis BCG Pasteur assessed as reduction in extracellular growth at 80 uM; type: functional, organism-based
[7] = target: T1, Phosphotyrosine protein phosphatase ptpB (Mycobacterium bovis (strain BCG / Pasteur 1173P2)); assay: Inhibition of Mycobacterium bovis BCG Pasteur ptpB infected in mouse J774A.1 cells assessed as reduction in intracellular bacterial burden at 5 uM after 72 hrs post infection in presence of isoniazid; type: cell-based; details: Mycobacterium tuberculosis variant bovis BCG; in short: as §1
[8] = target: T1, Phosphotyrosine protein phosphatase ptpB (Mycobacterium bovis (strain BCG / Pasteur 1173P2)); assay: Inhibition of Mycobacterium bovis BCG Pasteur ptpB infected in mouse J774A.1 cells assessed as reduction in intracellular bacterial burden at 5 uM after 72 hrs post infection in presence of rifampicin; type: cell-based; details: Mycobacterium tuberculosis variant bovis BCG; in short: as §1
[9] = target: T1, Phosphotyrosine protein phosphatase ptpB (Mycobacterium bovis (strain BCG / Pasteur 1173P2)); assay: Inhibition of Mycobacterium bovis BCG Pasteur ptpB infected in mouse J774A.1 cells assessed as reduction in intracellular bacterial burden up to 500 uM after 72 hrs post infection relative to treated-DMSO control; type: cell-based; details: Mycobacterium tuberculosis variant bovis BCG; in short: as §1
[10] = target: T2, Phosphotyrosine protein phosphatase (Mycobacterium tuberculosis); assay: Inhibition of multi-drug resistant Mycobacterium tuberculosis Beijing-W_565 ptpB infected in human THP1 cells assessed as reduction in intracellular bacterial burden at 20 to 100 uM after 72 hrs post infection relative to DMSO-treated control; type: cell-based
In short: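 PMA-differentiated THP1 cells (1 × 10^6/well) in RPMI with 10% FBS. Inhibitor (0, 20 or 80 μM in DMSO) added, then infected with thawed M. tuberculosis at MOI 1:1 for 3 h and washed 4 times. Medium and inhibitor renewed at 24 h. Cells lysed in 0.05% SDS at 72 h; CFU plated in duplicate and counted after 3 weeks. Triplicate.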

[11] = test system: Mycobacterium tuberculosis variant bovis BCG; assay: Antibacterial activity against Mycobacterium bovis BCG Pasteur infected in mouse J774A.1 cells assessed as reduction in bacterial burden at 0.1 ug/ml after 72 hrs post infection relative to control; type: functional; design: scale not given: the % may be the effect or the level left; in short: as §1

In the case of `O=C(O)c1noc(-c2ccccc2)c1-c1cccc(-c2ccc(O)c(Cl)c2)c1`, the inhibition [1] is reported as “Active”, the inhibition [2] is reported as 81 to 87% and the inhibition [3] is reported as “Active”.
With `COC(=O)c1c(O)cccc1OC/C=C/c1cccc(-c2cc(C(=O)O)no2)c1` [ISOXAZOLECARBOXYLIC ACID] the inhibition [4] was “Active”.
With `O=C(O)c1noc(-c2ccccc2)c1-c1cccc(-c2ccc(O)c(F)c2)c1` the inhibition [1] was “Active”, the inhibition [2] was 81 to 87% and the inhibition [3] was “Active”.
`CO[C@H]1/C=C/O[C@@]2(C)Oc3c(C)c(O)c4c(O)c(c(/C=N/N5CCN(C)CC5)c(O)c4c3C2=O)NC(=O)/C(C)=C\C=C\[C@H](C)[C@H](O)[C@@H](C)[C@@H](O)[C@@H](C)[C@H](OC(C)=O)[C@@H]1C` [RIFAMPIN] was tested, and the Activity [5] was less than 25%.
In the case of `Cc1onc(C(=O)O)c1-c1cccc(-c2cc(Cl)c(O)c(Cl)c2)c1`, the Activity [6] is reported as “inactive”, the inhibition [7] is reported as greater than 93% and the inhibition [8] is reported as greater than 93%. For the same compound, the inhibition [9] was less than 84% and the inhibition [10] was less than 74%.
In the case of `NNC(=O)c1ccncc1` [ISONIAZID], the Activity [11] is reported as less than 25%.
For `O=C(O)c1noc(-c2ccccc2)c1-c1cccc(-c2cc(Cl)c(O)c([N+](=O)[O-])c2)c1`, the inhibition [1] was “Active”, the inhibition [2] was 81 to 87% and the inhibition [3] was “Active”.
In the case of `O=C(O)c1noc(-c2ccccc2)c1-c1cccc(-c2ccc(O)cc2)c1`, the inhibition [1] is reported as “Active”, the inhibition [2] is reported as 81 to 87% and the inhibition [3] is reported as “Active”.
In the case of `O=C(O)c1noc(-c2ccccc2)c1-c1cccc(-c2cc(Cl)c(O)c(Cl)c2)c1`, the inhibition [1] is reported as “Active” and the inhibition [2] is reported as 81 to 87%.
